Molecules are shown by their SMILES.

This is an account of results in ChEMBL document CHEMBL3425447, “Discovery of Orally Available Runt-Related Transcription Factor 3 (RUNX3) Modulators for Anticancer Chemotherapy by Epigenetic Activation and Protein Stabilization” (J Med Chem, 2015).

One data set concerns ACHN. As to the kind of experiment: Growth inhibition of human ACHN cells after 5 days by sulforhodamine B assay. It counts as functional. The settings on record: 120 h. In general terms: Sulforhodamine B stains cellular protein and so reports cell mass.
The nature of data set [1]: Growth inhibition of human NUGC3 cells after 5 days by sulforhodamine B assay. Type of data set: functional. The conditions noted are these: NUGC-3, 120 h.
Data set [2] is described as follows: Growth inhibition of human PC3 cells after 5 days by sulforhodamine B assay. Type of data set: functional. The settings on record: PC-3, 120 h.
The nature of data set [3]: Metabolic stability in mouse liver microsomes assessed as compound remaining at 1 uM after 30 mins byLC-ESI/MS/MS analysis in presence of NADPH. The settings on record: read-out: Stability. It counts as ADME. In outline: (§1)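 Compound at 1 µM incubated in triplicate with pooled mouse liver microsomes (0.5 mg/ml final) in 0.1 M potassium phosphate, pH 7.4, at 37°C, with or without 1 mM NADPH. Reactions stopped at 0 and 30 min with ice-cold acetonitrile containing internal standard. After centrifugation, supernatant analyzed by LC-ESI/MS/MS; percent remaining from analyte/IS peak-area ratios. Buspirone served as positive control.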
(Liver microsomes are a subcellular fraction often used to study metabolism.)

For the next data set, the target named is Histone deacetylase. As to the kind of experiment: Inhibition of HDAC in human HeLa cell nuclear extract using Fluor de Lys as substrate incubated with compound for 30 mins by microtiter-plate reading flourimeter analysis. Type of data set: protein assay.
The next data set has as its system C2C12. Nature of the data set: Induction of RUNX transcriptional activation in mouse C2C12-6xOSE2 cells at 1 uM after 24 hrs by luciferase reporter assay relative to FGF-2. Type of data set: functional. In short, it runs like this:
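C2C12-6xOSE stable cells grown in DMEM with 10% FBS at 37°C, 5% CO2. Seeded at 1 × 10^4 cells/well; next day treated with compound or FGF-2 (1 µM each). After 24 h, luciferase measured with Bright-Glo. Activity expressed as percent of the FGF-2 positive-control response.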
(A reporter such as luciferase makes a cellular process visible.)

The next data set concerns MDA-MB-231. Nature of the data set: Growth inhibition of human MDA-MB-231 cells after 5 days by sulforhodamine B assay. Type of data set: functional. The settings on record: MDA-MB-231, 120 h.
Data set [4] can be described thus: Metabolic stability in mouse liver microsomes assessed as compound remaining at 1 uM after 30 mins by LC-ESI/MS/MS analysis in absence of NADPH. It counts as ADME. The settings on record: read-out: Stability. In short, it runs like this: as §1
A short description of data set [5]: Growth inhibition of human HCT15 cells after 5 days by sulforhodamine B assay. Type of data set: functional. The settings on record: HCT-15, 120 h.
The next data set has as its system NCI-H23. As to the kind of experiment: Growth inhibition of human NCI-H23 cells after 5 days by sulforhodamine B assay. It counts as functional. The conditions noted are these: NCI-H23, 120 h.
Data set [6] has as its system HEK293. As to the kind of experiment: Induction of myc-tagged RUNX3 acetylation in human HEK293 cells assessed as RUNX3 level at 1 uM after 24 hrs by immunoprecipitation analysis relative to TSA. It counts as functional. In outline: (§2)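 HEK293 cells (DMEM, 10% FBS) transfected with myc-RUNX3 vector using Lipofectamine 2000. Next day treated at 1 µM for 24 h. Lysates (HEPES pH 7.5, NP-40 buffer) immunoprecipitated with anti-myc antibody and protein G beads at 4°C. Immunoprecipitates western-blotted with anti-acetylated lysine antibody; relative acetylated RUNX3 quantified.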

Data set [7] deals with HEK293. Nature of the data set: Induction of myc-tagged RUNX3 acetylation in human HEK293 cells assessed as acetylated RUNX3 level at 1 uM after 24 hrs by immunoprecipitation analysis relative to TSA. Type of data set: functional. In short, it runs like this: as §2
A short description of data set [8]: Retention time of the compound by HPLC analysis. Type of data set: physicochemical.

As usually defined, the GI50 is the concentration that inhibits growth by half. A low value points to more potent growth inhibition. The term IC50 denotes the concentration that inhibits the measured activity by half. With `CCOc1ccc(CCn2cccc(/C=C/C(=O)NO)c2=O)cc1`, the GI50 is 2340 nM in the data set on ACHN; 1280 nM in data set [1]; 140 nM in [2]; 2050 nM in the data set on MDA-MB-231; 1000 nM in data set [5]; 1050 nM in the data set on NCI-H23. Further, the remaining at 0.5 h, 1 µM in data set [3] was found to be 59.6%; in data set [4], 105%. The IC50 at Histone deacetylase came to 70 nM. The Activity in the data set with C2C12 was determined as 119.5%. Also, the “fold change (FC)” value was found to be 0.8 in the data set on HEK293 [6] and 0.2 in the data set with HEK293 [7].

On to `CC(C)(C)c1ccc(CCn2cccc(/C=C/C(=O)NO)c2=O)cc1`, for which the GI50 came to 700 nM in the data set on ACHN; 470 nM in data set [1]; 500 nM in data set [2]; 840 nM in the data set with MDA-MB-231; 710 nM in data set [5]; 910 nM in the data set on NCI-H23. Also, the remaining at 0.5 h, 1 µM is 28.3% in [3] and 103% in data set [4]. Also, on Histone deacetylase, the IC50 was determined as 110 nM. Moreover, the Activity with C2C12 is 104.7%. Further, the “fold change (FC)” value is 1.2 in the data set on HEK293 [6] and 0.1 with HEK293 [7].

For the molecule `O=C(/C=C/c1cccn(CCCc2cccc(Br)c2)c1=O)NO`, the GI50 in the data set with ACHN was found to be 740 nM; in data set [1] it was 1200 nM; in data set [2], 1260 nM; in the data set with MDA-MB-231, 1850 nM; in data set [5], 1160 nM; in the data set on NCI-H23, 1220 nM. The remaining at 0.5 h, 1 µM in data set [3] stood at 20.7%; in [4], 96.7%. Also, the IC50 at Histone deacetylase amounted to 100 nM. Besides, in the data set with C2C12, the Activity is 100.8%. Further, the “fold change (FC)” value is listed as 0.7 in the data set on HEK293 [6] and 0.4 in the data set with HEK293 [7].

For the molecule `COc1cccc(Cn2cccc(/C=C/C(=O)NO)c2=O)c1`, the GI50 was 1260 nM in the data set on ACHN; 1690 nM in [1]; 1820 nM in [2]; 3180 nM in the data set on MDA-MB-231; 2600 nM in data set [5]; 2690 nM with NCI-H23. In addition, the remaining at 0.5 h, 1 µM in [3] is 61.5%; in data set [4], 98.6%. Moreover, the IC50 on Histone deacetylase came out at 150 nM. In the data set on C2C12, this molecule returned an Activity of 200%. Further, the “fold change (FC)” value with HEK293 [6] is 2; in the data set on HEK293 [7], 17.

On to `CCc1ccc(CCn2cccc(/C=C/C(=O)NO)c2=O)cc1`, for which the GI50 is 700 nM in the data set with ACHN; 740 nM in data set [1]; 530 nM in data set [2]; 720 nM in the data set with MDA-MB-231; 690 nM in data set [5]; 690 nM with NCI-H23. Moreover, the remaining at 0.5 h, 1 µM in [3] worked out at 11.1%; in data set [4], 96.5%. The IC50 on Histone deacetylase is 70 nM. In the data set with C2C12, this molecule gave an Activity of 106%. Also, the “fold change (FC)” value is on record as 0.4 in the data set on HEK293 [6] and 0.2 in the data set with HEK293 [7].

In the case of `CCOc1ccccc1CCCn1cccc(/C=C/C(=O)NO)c1=O`, the GI50 is 320 nM with ACHN; 470 nM in data set [1]; 180 nM in data set [2]; 560 nM in the data set on MDA-MB-231; 660 nM in data set [5]; 460 nM in the data set on NCI-H23. The remaining at 0.5 h, 1 µM turned out to be 31.5% in data set [3] and 104% in data set [4]. Moreover, the IC50 on Histone deacetylase was 50 nM. The molecule further showed an Activity in the data set on C2C12 of 105.5%. For the same molecule, the entries for the “fold change (FC)” value with HEK293 [6] and with HEK293 [7] were 13.7 and 37.2, respectively. In addition, the Retention_time in [8] is recorded as 12.367 min.
